The list is not random: actives were taken first. Their share in the collection is about 2.3%.
T cell HTS: modulators of CD8 T cell-vesicle binding, primary screen, mouse 2C CD8+ T cells, flow cytometry; 330,000 tested, 0.068% active; 2C CD8+ T cell-vesicle binding; hits give low values; response (vesicle binding), % at 7 µM;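 active means response, share of CD8 T cells binding vesicles, and their 90th percentile fluorescence all below set limits, cut at about 80% in these data, passing the limit was not always enough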;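 further: values below 100% mean blocked vesicle binding to the CD8+ T cells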
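Assay system – 2C mouse CD8+ T cells · Also added – QL9-loaded Drosophila micro-vesicles · Timing – Cell–vesicle co-incubation 1.5 h at 37 °C, staining 20 min on ice · Signal – flow cytometry of vesicle-bound cells · Measure – percent CD8+ FL2 mean versus row control · Controls – Peptide-free naked vesicles (low) and QL9 vesicles with 0.7% DMSO vehicle (high)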
MCL1-BIM inh: inhibitors of MCL1 binding to BIM-BH3, primary screen, biochemical, fluorescence polarization. GST-MCL1 / FITC-Bim-BH3 fluorescence polarization. inhibition, % at 10.9 µM. 320,000 tested, 0.68% active. AID 2057, 2009;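 active means inhibition above the mean inhibition of all tested compounds plus 3 SD, set per campaign, cut at about 40% in these data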;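 further: 0% = DMSO wells and 100% = unlabeled Bim-BH3 peptide control; higher means more loss of mP so more displacement of Bim peptide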
Target sequence (Q07820 whole entry, looked up): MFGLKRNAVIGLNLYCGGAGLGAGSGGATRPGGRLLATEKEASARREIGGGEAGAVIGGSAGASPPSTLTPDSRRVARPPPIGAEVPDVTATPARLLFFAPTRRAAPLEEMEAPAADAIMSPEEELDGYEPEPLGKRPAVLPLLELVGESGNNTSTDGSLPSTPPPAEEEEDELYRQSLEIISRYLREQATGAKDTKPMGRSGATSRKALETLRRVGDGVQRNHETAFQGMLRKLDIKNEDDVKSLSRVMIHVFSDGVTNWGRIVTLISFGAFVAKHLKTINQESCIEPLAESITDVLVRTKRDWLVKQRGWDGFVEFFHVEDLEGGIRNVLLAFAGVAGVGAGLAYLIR
Mcl1-Noxa inh: Mcl-1/Noxa binding inhibitors, primary screen, biochemical, TR-FRET, 1536-well; TR-FRET Mcl-1/Noxa peptide binding, 2 h; inhibition, % at 21.7 µM; 220,000 tested, 1.5% active; AID 1022, 2008;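 active means compounds that cut the protein-peptide binding signal by more than 50% relative to plate controls in a single-dose test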;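 further: His-tagged Mcl-1 with rhodamine Noxa BH3 peptide and terbium anti-His antibody; 0% = Mcl-1 plus Noxa peptide wells and 100% = peptide-only wells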
DSG3 Ab inh: inhibitors of pemphigus antibody binding to DSG3, primary screen, biochemical, bead-based, flow cytometry, scFv-GFP; binding (percent of control), % at 10 µM; Desmoglein-3 (Homo sapiens), P32926; 310,000 tested, 0.48% active; DSG3-coupled beads, scFv-anti-DSG3-GFP binding; hits give low values;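 active means binding more than 3 SD below its plate's average and above zero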;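 further: hits lower antibody fragment binding to DSG3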
Bim-Mcl-1: inhibitors of Bim peptide binding to Mcl-1, primary screen, biochemical, bead-based flow cytometry, multiplex. Induced myeloid leukemia cell differentiation protein Mcl-1 (Homo sapiens), Q07820. Bim peptide-Mcl-1 binding. inhibition, % at 10 µM. 190,000 tested, 0.1% active; in the data active means inhibition above about 40%;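 further: 0% = no compound tracer wells and 100% = peptide blocker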
Mcl1 Bid PPI: Mcl-1/Bid binding inhibitors, primary screen, biochemical, TR-FRET, 1536-well. TR-FRET Mcl-1/Bid-Dy647 peptide binding. AID 1021, 2008. 220,000 tested, 0.97% active. inhibition, % at 21.7 µM;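 active means compounds that cut the binding signal by more than half at the single screening dose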;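 further: His-tagged Mcl-1 with europium anti-His antibody binding Bid BH3 peptide; 0% = Mcl-1 plus peptide wells and 100% = peptide-only wells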
Numbers without * were called inactive; / = no result given.

SMILES | T cell HTS | MCL1-BIM inh | Mcl1-Noxa inh | DSG3 Ab inh | Bim-Mcl-1 | Mcl1 Bid PPI
CC(C)NC(=O)N(C)C[C@@H]1Oc2ccc(NC(=O)CCN3CCOCC3)cc2CC(=O)N([C@@H](C)CO)C[C@@H]1C | 212 | / | / | 99 | / | /
Cc1nc(NC(=O)c2ccccc2)sc1-c1cc(C(=O)O)nn1Cc1ccccc1 | / | / | / | 100 | / | /
Cc1cccc(NC(=O)CSc2nc3ccccc3c(=O)n2CC2CCCO2)c1 (stereo not given) | 674 | / | / | 93 | / | /
Cc1ccc(CNC(=O)Cn2ccc3cc(S(=O)(=O)N4CCCCCC4)ccc32)cc1 | 406 | 1 | / | 98 | / | /
O=[N+]([O-])c1ccc(NC(=S)NCCc2ccc(Cl)cc2)cc1 | 122 | 9 | 21 | 111 | -8 | 94*
Cc1nc(N)c(Cc2ccccc2F)c(N)n1 | 448 | -7 | 15 | 24* | -6 | -10
COC(=O)c1cc(OC)c(OC)cc1NC(=O)CCN1C(=O)C2CCCCC2C1=O (stereo not given) | / | / | / | 102 | / | /
O=C(O)CS(=O)(=O)CC(=O)O | 255 | -3 | 23 | 104 | -3 | 58*
Cc1nc2ccccc2n1C(=O)c1ccccc1[N+](=O)[O-] | 270 | -8 | -1 | 104 | -4 | 52*
O=C1N=c2ccccc2=C1c1sc(=S)n(-c2ccc(O)cc2)c1O | 726 | 8 | 70* | 89 | / | 21
C=C1C(=O)N(C)CCC1C(CC)C(=O)OC (stereo not given) | / | / | / | 101 | / | /
CC(=O)Nc1ccc2nc(NC(=O)COc3ccc([N+](=O)[O-])cc3)sc2c1 | 437 | 2 | 56* | 99 | -1 | 35
CCCCN(C(=O)CSc1nnc(-c2ccc(OC)cc2)n1CC)c1c(N)n(Cc2ccccc2)c(=O)[nH]c1=O | 195 | -11 | 60* | 85 | -3 | -39
O=[N+]([O-])c1ccc(NN=Cc2cccc3ccccc23)cc1 | / | / | / | 104 | / | /
O=C1C(Cl)=C(N2CCCCCC2)C(=O)N1c1ccc(Cl)cc1 | 232 | -4 | / | 126 | / | /
COc1ccc(-c2cn3cccnc3n2)cc1NC(=O)c1ccc(Br)o1 | 224 | 1 | 38 | 103 | 1 | -20
COC(=O)C1=C(C)OC(N)=C(C#N)C1c1ccco1 (stereo not given) | 338 | 9 | -1 | 102 | -1 | -21
O=C(c1cc(-c2ccco2)on1)N1CCc2ccccc2C1 | 296 | 2 | 69* | 102 | -3 | 15
CCOC(=O)c1c(C)[nH]c(C2=NNC(=Nc3ccccc3)SC2)c1C | / | / | 12 | 107 | -5 | -54
Cc1cc2c(c(=O)o1)C(c1ccc([N+](=O)[O-])o1)C(C#N)=C(N)O2 (stereo not given) | 276 | 47* | 2 | 88 | / | -26
Nc1ccccc1N=Nc1ccccc1N | 493 | 47* | / | 104 | / | /
Cc1ccc(C(=O)NNC(=O)CSc2nnc3c(n2)[nH]c2ccc(F)cc23)cc1 | 348 | 11 | 53* | 96 | 8 | 80*
COC(=O)c1ccc(-c2nc(CN3CCN(C(=O)c4ccco4)CC3)c(C)o2)cc1 | / | / | / | 100 | / | /
C=CCNC(=O)CCC(=O)NNc1nc2ccccc2c2nc(-c3ccccc3)nn12 | 212 | 4 | 9 | 98 | 0 | -34
COc1ccc(CN=C2NN=C(c3ccc(Cl)cc3)CS2)cc1 | 439 | 1 | 58* | / | -1 | -13
Cc1ccc(C2C(C(=O)c3ccco3)=C(O)C(=O)N2c2nnc(C)s2)cc1 (stereo not given) | 657 | 25 | 6 | 107 | -3 | -57
O=[N+]([O-])c1cc(Br)cc(C=Nc2ccc3c(c2)OCO3)c1O | 359 | 16 | 55* | 98 | / | 0
